Reference: ChEMBL document CHEMBL4699667, “Discovery of the Potent, Selective, Orally Available CXCR7 Antagonist ACT-1004-1239” (J Med Chem, 2020)
Converted amounts (≈) assume the structure as drawn.

How the values were obtained:
[1] = physchem
[2] = physchem; conditions: octanol/water, pH 7.4
[3] = Aqueous solubility at pH 7; type: physicochemical
[4] = Solubility in FeSSIF-V1 medium; type: physicochemical
[5] = Solubility in FaSSIF-V1 medium; type: physicochemical
[6] = Cmax in DBA/1 mouse plasma at 100 mg/kg, po administered as single dose measured after 0.5 hrs; type: ADME, organism-based; set-up: route oral, dose 100 mg/kg, time 0.5 hrs
How it was run: (§1)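 Naive male DBA/1 mice received one oral dose within the 1–100 mg/kg range, alongside a vehicle group. Compound plasma concentration was measured at 0.5, 6 or 24 h post-dose, with n = 3–5 per dose group. Values are mean + SEM, and the limit of quantification was 1.52 ng/mL.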

[7] = Tmax in DBA/1 mouse at 1 to 100 mg/kg, po administered as single dose measured after 0.5 to 24 hrs; type: ADME, organism-based; conditions: in vivo, dose 1-100 mg/kg, time 0.5-24 hrs
How it was run: as §1

[8] = Drug level in plasma of DBA/1 mouse at 1 to 100 mg/kg, po administered as single dose measured after 0.5 to 24 hrs; type: ADME, organism-based; conditions: in vivo, dose 1-100 mg/kg, time 0.5-24 hrs
How it was run: as §1

[9] = Plasma concentration in DBA/1 mouse plasma at 100 mg/kg, po administered as single dose measured after 24 hrs; type: ADME, organism-based
How it was run: as §1

[10] = Cmax in DBA/1 mouse plasma at 1 mg/kg, po administered as single dose measured after 0.5 hrs; type: ADME, organism-based; set-up: route oral, time 0.5 hrs, dose 1 mg/kg
How it was run: as §1

[11] = Plasma concentration in DBA/1 mouse plasma at 30 mg/kg, po administered as single dose measured after 24 hrs; type: ADME, organism-based
How it was run: as §1

[12] = Plasma concentration in beagle dog at 1 mg/kg, po after 8 hrs by LC-MS-MS analysis; type: ADME, organism-based, Canis lupus familiaris
How it was run: (§2)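 Dogs received a single oral dose of 1 mg/kg (n = 2). Parameters are averages and Tmax is the median. Plasma was sampled at 8 h post-dose, among other times. Bioavailability is referenced to the 1 mg/kg iv dose (n = 2).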

[13] = Oral bioavailability in beagle dog at 1 mg/kg after 24 hrs by LC-MS-MS analysis; type: ADME, organism-based, Canis lupus familiaris; conditions: in vivo
How it was run: as §2

[14] = Volume of distribution at steady state in Wistar rat at 1 mg/kg, iv after 24 hrs by LC-MS-MS analysis; type: ADME, organism-based; conditions: in vivo, read-out: Vdss
How it was run: (§3)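 Single intravenous dose of 1 mg/kg in rat and in dog, with n = 2 animals per species. Parameters are reported as averages. Blood clearance is plasma clearance corrected for blood/plasma partitioning and expressed as a fraction of liver blood flow.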

[15] = Plasma concentration in Wistar rat at 10 mg/kg, po after 8 hrs by LC-MS-MS analysis; type: ADME, organism-based
How it was run: (§4)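 Rats received a single oral dose of 10 mg/kg (n = 3). Parameters are averages and Tmax is the median. Plasma was sampled at 8 h post-dose, among other times. Bioavailability is referenced to the 1 mg/kg iv dose (n = 2).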

[16] = Tmax in Wistar rat at 10 mg/kg, po after 24 hrs by LC-MS-MS analysis; type: ADME, organism-based; conditions: in vivo
How it was run: as §4

[17] = Oral bioavailability in Wistar rat at 10 mg/kg after 24 hrs by LC-MS-MS analysis; type: ADME, organism-based; conditions: in vivo
How it was run: as §4

[18] = Volume of distribution at steady state in beagle dog at 1 mg/kg, iv after 24 hrs by LC-MS-MS analysis; type: ADME, organism-based, Canis lupus familiaris; conditions: in vivo, read-out: Vdss
How it was run: as §3

[19] = Tmax in beagle dog at 1 mg/kg, po after 24 hrs by LC-MS-MS analysis; type: ADME, organism-based, Canis lupus familiaris; conditions: in vivo
How it was run: as §2

[20] = AUC (0 to last) in Wistar rat at 10 mg/kg, po after 24 hrs by LC-MS-MS analysis; type: ADME, organism-based; set-up: route oral, dose 10 mg/kg, time 24 hrs; conditions: in vivo
How it was run: as §4

[21] = AUC (0 to last) in beagle dog at 1 mg/kg, po after 24 hrs by LC-MS-MS analysis; type: ADME, organism-based, Canis lupus familiaris; set-up: route oral, time 24 hrs, dose 1 mg/kg; conditions: in vivo
How it was run: as §2

[22] = Cmax in Wistar rat at 10 mg/kg, po after 24 hrs by LC-MS-MS analysis; type: ADME, organism-based; set-up: route oral, time 24 hrs, dose 10 mg/kg; conditions: in vivo
How it was run: as §4

[23] = AUC (0 to infinity) in Wistar rat at 1 mg/kg, iv after 24 hrs by LC-MS-MS analysis; type: ADME, organism-based; set-up: route intravenous, dose 1 mg/kg, time 24 hrs; conditions: in vivo
How it was run: as §3

[24] = Cmax in beagle dog at 1 mg/kg, po after 24 hrs by LC-MS-MS analysis; type: ADME, organism-based, Canis lupus familiaris; set-up: route oral, dose 1 mg/kg, time 24 hrs; conditions: in vivo
How it was run: as §2

[25] = AUC (0 to infinity) in beagle dog at 1 mg/kg, iv after 24 hrs by LC-MS-MS analysis; type: ADME, organism-based, Canis lupus familiaris; set-up: route intravenous, dose 1 mg/kg, time 24 hrs; conditions: in vivo
How it was run: as §3

Structure (SMILES)	pKa [1]	logD [2]	other results
CN1CC[C@H](NC(=O)c2cc(-c3ccc(F)cc3F)on2)[C@@H](C(=O)NC2(c3ncccn3)CC2)C1	7.3	1.7	
O=C(N[C@H]1CCN(CC2(F)CC2)C[C@@H]1C(=O)NC1(c2ncccn2)CC1)c1cc(-c2ccc(F)cc2F)on1	6.2	2.7	
O=C(N[C@H]1CCN(CCCF)C[C@@H]1C(=O)NC1(c2ncccn2)CC1)c1cc(-c2ccc(F)cc2F)on1	6.8	2.2	
O=C(NC1CCN(C2CCCCC2)CC1)c1noc(-c2ccc(F)cc2F)n1		1.6	
C[C@@H](NC(=O)[C@H]1CN(C2CCCCC2)CC[C@@H]1NC(=O)c1cc(-c2ccc(F)cc2F)on1)c1ccccn1		3.9	solubility [3]: 4 µg/mL (≈ 7.44 µM); solubility [4]: > 910 µg/mL; solubility [5]: 38 µg/mL (≈ 70.7 µM)
O=C(N[C@H]1CCN(C2CCC2)C[C@@H]1C(=O)NC1(c2ncccn2)CC1)c1cc(-c2ccc(F)cc2F)on1	7.4	2.9	
COCCN1CC[C@H](NC(=O)c2cc(-c3ccc(F)cc3F)on2)[C@@H](C(=O)NC2(c3ncccn3)CC2)C1	6.7	1.9	
CC(C)(NC(=O)[C@H]1CN(C2CCCCC2)CC[C@@H]1NC(=O)c1cc(-c2ccc(F)cc2F)on1)c1ccccn1		3.8	
CCN1CC[C@H](NC(=O)c2cc(-c3ccc(F)cc3F)on2)[C@@H](C(=O)NC2(c3ncccn3)CC2)C1	7.6	1.8	
O=C(N[C@H]1CCNC[C@@H]1C(=O)NC1(c2ncccn2)CC1)c1cc(-c2ccc(F)cc2F)on1	8.1	0.6	
C[C@@H](NC(=O)[C@H]1CN(C2CCCCC2)CC[C@@H]1NC(=O)c1cc(-c2ccc(F)cc2F)on1)c1ccccc1		> 4.1	
O=C(N[C@H]1CCN(CC2CC2)C[C@@H]1C(=O)NC1(c2ncccn2)CC1)c1cc(-c2ccc(F)cc2F)on1	7.7	2.5	solubility [3]: 374 µg/mL (≈ 716 µM); Cmax [6]: 4280 ng/mL; Tmax [7]: 30 min; solubility [4]: > 880 µg/mL; Drug uptake [8]: Dose-dependent effect; concentration at 24 h [9]: 14 ng/mL; solubility [5]: 513 µg/mL (≈ 982 µM); Cmax [10]: 6 ng/mL; concentration at 24 h [11]: < 1.52 ng/mL
CC(C)N1CC[C@H](NC(=O)c2cc(-c3ccc(F)cc3F)on2)[C@@H](C(=O)NC2(c3ncccn3)CC2)C1	8	1.8	
O=C(N[C@H]1CCN(C2CCCCC2)C[C@@H]1C(=O)NCc1ccccc1)c1cc(-c2ccc(F)cc2F)on1		> 4.1	
O=C(N[C@H]1CCN(C2CC2)C[C@@H]1C(=O)NC1(c2ncccn2)CC1)c1cc(-c2ccc(F)cc2F)on1	6.1	2.4	
CCCN1CC[C@H](NC(=O)c2cc(-c3ccc(F)cc3F)on2)[C@@H](C(=O)NC2(c3ncccn3)CC2)C1	7.6	2.5	
O=C(N[C@H]1CCN(C2CCCCC2)C[C@@H]1C(=O)NC1(c2ccccn2)CC1)c1cc(-c2ccc(F)cc2F)on1		> 3.8	
O=C(N[C@H]1CCN(C2CC(F)(F)C2)C[C@@H]1C(=O)NC1(c2ncccn2)CC1)c1cc(-c2ccc(F)cc2F)on1	5.2	2.9	
O=C(NC1CCN(C2CCCCC2)CC1)c1cc(-c2ccc(F)cc2F)on1			solubility [3]: 15 µg/mL (≈ 38.5 µM); solubility [4]: 196 µg/mL (≈ 503 µM); solubility [5]: 144 µg/mL (≈ 370 µM)
O=C(N[C@H]1CCN(C2CCCCC2)C[C@@H]1C(=O)NC1(c2ncccn2)CC1)c1cc(-c2ccc(F)cc2F)on1		2.9	
Cl.O=C(N[C@H]1CCN(CC2CC2)C[C@@H]1C(=O)NC1(c2ncccn2)CC1)c1cc(-c2ccc(F)cc2F)on1			concentration at 8 h [12]: 185 ng/mL; bioavailability [13]: 61%; Vd [14]: 3.6 L/kg; concentration at 8 h [15]: 18.3 ng/mL; Tmax [16]: 30 min; bioavailability [17]: 35%; Vd [18]: 1.6 L/kg; Tmax [19]: 90 min; AUClast [20]: 827 ng·h/mL; AUClast [21]: 3620 ng·h/mL; Cmax [22]: 600 ng/mL; AUC [23]: 238 ng·h/mL; Cmax [24]: 314 ng/mL; AUC [25]: 5940 ng·h/mL
O=C(N[C@H]1CCN(CC2CCC2)C[C@@H]1C(=O)NC1(c2ncccn2)CC1)c1cc(-c2ccc(F)cc2F)on1	7.7	3.1	
CC(=O)N1CC[C@H](NC(=O)c2cc(-c3ccc(F)cc3F)on2)[C@@H](C(=O)NC2(c3ncccn3)CC2)C1	< 2	1.6	
CN(C)C(=O)[C@H]1CN(C2CCCCC2)CC[C@@H]1NC(=O)c1cc(-c2ccc(F)cc2F)on1 (racemic)			solubility [3]: 192 µg/mL (≈ 417 µM); solubility [4]: 652 µg/mL (≈ 1420 µM); solubility [5]: 569 µg/mL (≈ 1240 µM)
